This note sets out measurements from ChEMBL document CHEMBL4145543, “Synthesis and pharmacological evaluation of 6,7-dimethoxy-1,2,3,4-tetrahydroisoquinoline derivatives as sigma-2 receptor ligands” (Eur J Med Chem, 2018).

SMILES strings stand for the structures.

The term IC50 denotes the concentration that inhibits the measured activity by half. A low value points to higher potency. What is called inhibition is the share of the control response that was lost under treatment. The Ki is the equilibrium dissociation constant of an inhibitor or competing ligand from its target.

The subject of assay [1] is Huh-7. Nature of the assay: Cytotoxicity against human HuH7 cells after 48 hrs by CCK8 assay. To be noted: Huh-7, 48 h. It counts as functional, cell-based. The method in brief:
(§1)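 Exponentially growing Huh7 or KYSE-140 cells seeded at 4,000 cells/well, adhered overnight, then exposed to 6 concentrations for 48 h; DMSO vehicle control. CCK-8 added, 2 h at 37 °C in dark, absorbance at 450 nm. Viability as percent of control OD; IC50 by curve fitting, at least three experiments.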
A general note: Tetrazolium assays rely on reduction of a dye to a coloured formazan, in cell work by metabolically active cells.

In assay [2] the target is T1, Sigma intracellular receptor 2 (Rattus norvegicus) (UniProt Q5U3Y7).
T1 sequence (whole entry): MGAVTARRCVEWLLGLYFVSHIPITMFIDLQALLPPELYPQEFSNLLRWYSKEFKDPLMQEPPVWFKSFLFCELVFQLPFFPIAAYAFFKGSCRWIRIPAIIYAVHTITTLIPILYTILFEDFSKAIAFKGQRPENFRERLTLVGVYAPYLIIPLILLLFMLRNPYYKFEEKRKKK
Kind of assay: Displacement of [3H]DTG from sigma-2 receptor in Sprague-Dawley rat liver membranes at 1 uM after 120 mins in presence of (+)-pentazocine by microbeta scintillation counting method relative to control. It counts as cell membranes. The note with it: Membrane. The method in brief:
(§2)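 Single-point screen at 1 µM for displacement of [3H](+)-pentazocine (sigma-1, guinea pig brain membranes) or [3H]-DTG (sigma-2, rat liver membranes, with 100 nM (+)-pentazocine); 25 °C, pH 8.0 Tris buffer. Hits were defined as >50% displacement.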
(In a radioligand displacement assay an active substance lowers the binding of a labelled ligand.)

The test system of assay [3] is KYSE-140. Kind of assay: Cytotoxicity against human KYSE-140 cells after 48 hrs by CCK8 assay. It counts as functional, cell-based. The note with it: KYSE-140, 48 h. In short, it runs like this: as §1
Assay [4] has as its target T2, Sigma intracellular receptor 2 (Rattus norvegicus, UniProt Q5U3Y7).
T2 sequence (Q5U3Y7 whole entry): T1 sequence (whole entry)
Nature of the assay: Displacement of [3H]DTG from sigma-2 receptor in Sprague-Dawley rat liver membranes after 120 mins in presence of (+)-pentazocine by microbeta scintillation counting method. The format is cell membranes, Membrane.

For assay [5], the target named is Sigma non-opioid intracellular receptor 1 (Cavia porcellus) (UniProt Q60492). Kind of assay: Displacement of [3H]-(+)-pentazocine from sigma-1 receptor in guinea pig brain membranes at 1 uM after 120 mins by microbeta scintillation counting method relative to control. The format is cell membranes. The note with it: Membrane. The method in brief: as §2
The target of assay [6] is Sigma non-opioid intracellular receptor 1 (Cavia porcellus, UniProt Q60492). Nature of the assay: Displacement of [3H]-(+)-pentazocine from sigma-1 receptor in guinea pig brain membranes after 120 mins by microbeta scintillation counting method. The format is cell membranes, Membrane. In short, it runs like this:
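Guinea pig brain membranes (frozen brains minus cerebellum; 300 µg) incubated with 6 nM [3H]-(+)-pentazocine stock (~42 Ci/mmol), 50 mM Tris-HCl pH 8.0, 25 °C, 120 min. Compounds from ethanol, 0.1-1000 nM, 10 points. Ice-cold 10 mM Tris stop, GF/B filtration, scintillation counting. Nonspecific defined with (+)-pentazocine or haloperidol (10 µM).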

Assay [7] is described as follows: Selectivity ratio of Ki for sigma-1 receptor in guinea pig brain membranes to Ki for sigma-2 receptor in Sprague-Dawley rat liver membranes. The format is cell membranes.
Assay [8] deals with Sigma intracellular receptor 2 (Homo sapiens, UniProt Q5BJF2). Nature of the assay: Binding affinity to sigma-2 receptor (unknown origin).
Assay [9] deals with Sigma non-opioid intracellular receptor 1 (Homo sapiens, UniProt Q99720). Kind of assay: Binding affinity to sigma-1 receptor (unknown origin).
Chain of Sigma non-opioid intracellular receptor 1 (Homo sapiens, UniProt Q99720) (Q99720 whole entry): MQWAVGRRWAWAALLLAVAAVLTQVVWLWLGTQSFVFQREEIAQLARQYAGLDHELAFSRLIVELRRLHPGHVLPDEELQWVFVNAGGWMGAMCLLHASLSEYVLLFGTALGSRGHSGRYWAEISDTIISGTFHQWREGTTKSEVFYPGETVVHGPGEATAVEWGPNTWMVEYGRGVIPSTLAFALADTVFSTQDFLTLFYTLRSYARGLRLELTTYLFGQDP

Chain of Sigma non-opioid intracellular receptor 1 (Cavia porcellus, UniProt Q60492) (Q60492 whole entry): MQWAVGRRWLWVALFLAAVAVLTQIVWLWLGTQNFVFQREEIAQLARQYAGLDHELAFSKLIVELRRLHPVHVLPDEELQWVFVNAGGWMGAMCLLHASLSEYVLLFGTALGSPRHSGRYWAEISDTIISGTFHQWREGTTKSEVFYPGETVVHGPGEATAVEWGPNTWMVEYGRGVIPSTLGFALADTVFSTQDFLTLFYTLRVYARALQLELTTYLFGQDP
Chain of Sigma non-opioid intracellular receptor 1 (Cavia porcellus) (Q60492 whole entry): as above
Chain of Sigma intracellular receptor 2 (Homo sapiens, UniProt Q5BJF2) (Q5BJF2 whole entry): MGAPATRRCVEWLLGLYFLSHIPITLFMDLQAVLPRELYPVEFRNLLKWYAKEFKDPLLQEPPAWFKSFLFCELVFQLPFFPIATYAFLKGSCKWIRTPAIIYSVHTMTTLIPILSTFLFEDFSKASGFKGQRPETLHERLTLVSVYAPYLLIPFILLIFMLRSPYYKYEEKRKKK

For `COc1cc2c(cc1OC)CN(CCCCn1cnc3cc(Cl)c([N+](=O)[O-])cc3c1=O)CC2`, the IC50 in [1] and in assay [3] was above 100 nM each time. Also, the inhibition in assay [2] and in [5] was above 50% in each case. The Ki in [4] and in assay [6] was above 1000 nM each time.

For the compound `COc1cc2c(cc1OC)CN(CCCCn1cnc3cc(OC)c(OC)cc3c1=O)CC2`, the IC50 in assay [1] and in [3] was above 100 nM throughout. The Ratio Ki in [7] was above 22.8. For the same compound, the inhibition in assay [2] and in assay [5] was above 50% in each case. The Ki in assay [4] was 43.8 nM; in assay [6], above 1000 nM.

Take `COc1cc2c(cc1OC)CN(CCCn1cnc3cc(Cl)c([N+](=O)[O-])cc3c1=O)CC2`: the IC50 in assay [1] and in assay [3] was above 100 nM each time. The inhibition in [2] and in assay [5] was above 50% each time. The Ki in assay [4] and in [6] was above 1000 nM in each case.

With `COc1ccc(C(O)CCN2CCc3cc(OC)c(OC)cc3C2)c(OC)c1` (stereo unspecified), the IC50 came out at 45900 nM in [1] and 26100 nM in [3]. Also, in assay [7], the Ratio Ki is above 33. Besides, the inhibition in assay [2] and in assay [5] was above 50% throughout. In addition, the values for the Ki in assay [4] and in assay [6] were 30.2 nM and above 1000 nM, respectively.

For the compound `COc1ccc(C(O)CCN2CCc3cc(OC)c(OC)cc3C2)c(C)c1` (stereo unspecified), the IC50 in assay [1] and in assay [3] was above 100 nM in each case. The Ratio Ki in assay [7] was above 55. In addition, the inhibition in assay [2] and in assay [5] was above 50% throughout. Besides, the figures for the Ki in [4] and in [6] were 18.2 nM and above 1000 nM, respectively.

As to `COc1ccc(C(O)CN2CCc3cc(OC)c(OC)cc3C2)c(OC)c1` (stereo unspecified), the IC50 in assay [1] and in assay [3] was above 100 nM each time. In assay [7], the Ratio Ki was above 16. The inhibition in assay [2] and in assay [5] was above 50% each time. Further, the Ki is 62 nM in [4] and above 1000 nM in assay [6].

On to `COc1ccc(C(=O)CCCCN2CCc3cc(OC)c(OC)cc3C2)c(OC)c1`, for which the IC50 is above 100 nM in [1] and 88300 nM in assay [3]. In assay [7], the Ratio Ki stood at 5.6. The inhibition in assay [2] and in assay [5] was above 50% throughout. The Ki is 5.8 nM in [4] and 32.9 nM in [6].

In the case of `COc1ccc(C(=O)CCN2CCc3cc(OC)c(OC)cc3C2)c(C)c1`, the IC50 was found to be 42800 nM in assay [1] and 60100 nM in [3]. Further, in assay [7], the Ratio Ki was found to be 0.5. Moreover, the inhibition in assay [2] and in assay [5] was above 50% throughout. Moreover, the Ki in assay [4] was 23.7 nM; in [6], 13.3 nM.

Regarding `COc1cc2c(cc1OC)CN(CCC(=O)c1c(C)c(OC)c(OC)c(OC)c1O)CC2`, the IC50 in [1] worked out at 81600 nM; in assay [3], 93700 nM. Also, the inhibition in assay [2] and in assay [5] was above 50% throughout. Moreover, the Ki in [4] and in [6] was above 1000 nM in each case.

For `COc1ccc(C)cc1NC(=O)OC1C[C@H]2CCC[C@H](C1)N2CCCCCCN` (stereo partly specified), the Ki in assay [8] was 5.19 nM; in assay [9], 1420 nM.

Consider `COc1cc2c(cc1OC)CN(CCCCNC(=O)c1cc(I)cc(OC)c1OCC[18F])CC2`, for which the Ki in assay [8] worked out at 0.26 nM; in [9] it was 2150 nM.

Take `COc1ccc(C(O)CCCCN2CCc3cc(OC)c(OC)cc3C2)c(OC)c1` (stereo unspecified): the Ratio Ki in assay [7] was above 161. The inhibition in [2] and in assay [5] was above 50% throughout. Besides, the Ki in assay [4] was 6.2 nM; in assay [6] it was above 1000 nM.

As to `COc1ccc(C(O)CCCCN2CCc3cc(OC)c(OC)cc3C2)c(C)c1` (stereo unspecified), the IC50 in assay [1] was found to be 12500 nM; in assay [3], 14900 nM. Besides, the Ratio Ki in assay [7] is above 192. Besides, the inhibition in [2] and in [5] was above 50% in each case. Also, the figures for the Ki in assay [4] and in [6] were 5.2 nM and above 1000 nM, respectively.

Take `CC[C@H]1C[C@@H]2C[C@H]3c4[nH]c5ccc(OC)cc5c4CCN(C2)[C@@H]13`: the Ki worked out at 90.4 nM in assay [8] and 9310 nM in assay [9].

Consider `COc1cc2c(cc1OC)CN(CCn1cnc3cc(Cl)c([N+](=O)[O-])cc3c1=O)CC2`, for which the IC50 in assay [1] and in assay [3] was above 100 nM in each case. Further, the inhibition in assay [2] and in assay [5] was above 50% each time. Moreover, the Ki in [4] and in assay [6] was above 1000 nM throughout.

Regarding `c1ccc2c(c1)c1ccccc1n2CCCN1CCN(C2CCCCC2)CC1`, the results for the Ki in [8] and in assay [9] were 12.6 nM and 3450 nM, respectively.

As for `COc1ccc(C(=O)CCCCN2CCc3cc(OC)c(OC)cc3C2)c(C)c1`, the IC50 in assay [1] and in [3] was above 100 nM in each case. In addition, the Ratio Ki in assay [7] was above 196. The inhibition in assay [2] and in [5] was above 50% each time. Also, the results for the Ki in assay [4] and in [6] were 5.1 nM and above 1000 nM, respectively.

For the compound `COc1ccc(C(=O)CCN2CCc3cc(OC)c(OC)cc3C2)c(OC)c1`, the results for the IC50 in assay [1] and in assay [3] were 75300 nM and above 100 nM, respectively. In assay [7], the Ratio Ki was above 14. Moreover, the inhibition in assay [2] and in assay [5] was above 50% in each case. The values for the Ki in assay [4] and in assay [6] were 68.1 nM and above 1000 nM, respectively.

For `COc1cc2c(cc1OC)CN(CCCn1cnc3cc(OC)c(OC)cc3c1=O)CC2`, the IC50 in [1] and in [3] was above 100 nM each time. Besides, the Ratio Ki in assay [7] was above 71.9. The inhibition in assay [2] and in [5] was above 50% each time. Moreover, the Ki in assay [4] was 13.9 nM; in assay [6] it was above 1000 nM.

Take `CCn1c(=O)n(C(=O)NC2C[C@@H]3CC[C@@H](C2)N3C)c2ccccc21` (stereo partly specified): the Ki in [8] was found to be 32 nM; in assay [9] it was 6300 nM.

As for `COc1ccc(C(=O)CN2CCc3cc(OC)c(OC)cc3C2)c(OC)c1`, the IC50 in assay [1] and in assay [3] was above 100 nM in each case. In addition, the Ratio Ki in [7] is above 18. Also, the inhibition in [2] and in [5] was above 50% throughout. Also, the results for the Ki in assay [4] and in assay [6] were 53.8 nM and above 1000 nM, respectively.
